Laboratory results taken from ChEMBL document CHEMBL1250472, “"Clicked" bivalent ligands containing curcumin and cholesterol as multifunctional abeta oligomerization inhibitors: design, synthesis, and biological characterization” (J Med Chem, 2010).
Activity calls are given as the source filed them. No cut-off for these calls is given here.

Legend:
[1] = biological target: Amyloid-beta precursor protein (Homo sapiens) (UniProt P05067); test: Inhibition of APP expressed in human MC65 cells assessed as inhibition of amyloid beta oligomer formation at 10 uM by Western blotting after removal of tetracycline
[2] = Cytotoxicity against human MC65 cells after 72 hrs; conditions: mc65, 72 h
Spleen = test: Toxicity against mouse spleen after 24 hrs; type: tissue-based; conditions: in vitro
MC65 [3] = test: Cytoprotective activity against amyloid-beta oligomer-induced cytotoxicity in human MC65 cells after 72 hrs
MC65 [4] = test: Binding affinity to cell membrane/lipid raft of human MC65 cells after 24 hrs by immunocytometry; type: cell-based
Method in brief: (§1)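 MC65 cells exposed to compound (10 μM) for 24 h, fixed in 4% paraformaldehyde, permeabilized with 0.1% Triton X-100, DAPI-stained. Compound's own fluorescence located by confocal microscopy (excitation 355 and 494 nm). 1.0 μm optical sections through the cell depth, projected into a composite image.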

SH-SY5Y [5] = test: Cytoprotective activity against amyloid-beta oligomer-induced cytotoxicity in human SH-SY5Y cells after 48 hrs
MC65 [6] = test: Antioxidant activity in human MC65 cells assessed as decrease in oxidative stress by DCFH-DA assay; type: functional, cell-based
Method in brief: (§2)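 MC65 cells, 4 × 10^4/well, grown 24 h, then exposed to compounds in Opti-MEM with or without TC for 24 h (blanks with compound only). DCFH-DA loaded at 25 μM final for 30 min at 37 °C, medium replaced, fluorescence read at 485/530 nm. Expressed as % of parallel -TC cultures, n = 5.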

[7] = Apparent permeability from basolateral to apical side of human Caco-2 cells; type: ADME, cell-based
Method in brief: (§3)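 Caco-2 cells, passages 30-50, grown 21 days on transwell inserts to confluence; TEER >400 ohm·cm² and lucifer yellow permeability <1 × 10^-6 cm/s. Compound at 10 μM added apical or basolateral in HBSS, 37 °C with shaking. Sampling at 30, 60, 120 min, HPLC with fluorescence detection. Permeability calculated by Fick's law; efflux ratio is B-A/A-B.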

[8] = Apparent permeability from apical to basolateral side of human Caco-2 cells; type: ADME, cell-based
Method in brief: as §3

[9] = Cytotoxicity against mouse NK cells after 24 hrs
MC65 [10] = test: Binding affinity to amyloid beta expressed in human MC65 cells after 24 hrs by immunocytometry; type: cell-based
Method in brief: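 MC65 cells, 1 × 10^4/well, given compounds (10 μM) right after TC removal, 24 h. Surface stained with Alexa 488-CTX-B on ice, then fixed in 4% paraformaldehyde and permeabilized with Triton X-100. Stained with A11 oligomer antibody plus Alexa 568 secondary, DAPI counterstain. Confocal imaging; red puncta per cell averaged over five areas.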

[11] = biological target: Amyloid-beta precursor protein (Homo sapiens) (UniProt P05067); test: Inhibition of APP expressed in human MC65 cells assessed as inhibition of amyloid beta 42 oligomerization by transmission electron microscopy; type: cell-based
[12] = biological target: Amyloid-beta precursor protein (Homo sapiens) (UniProt P05067); test: Inhibition of APP expressed in human MC65 cells assessed as inhibition of amyloid beta oligomer formation at 10 uM by Western blotting; type: cell-based
Method in brief: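 MC65 cells, 1 × 10^6/well, exposed to compounds (10 μM) in Opti-MEM with or without TC for 24 h. Lysates (10 μg protein) run on 10-20% tris-tricine SDS-PAGE and blotted with 6E10 (1:2000), HRP secondary, chemiluminescence. Three independent experiments.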

SH-SY5Y [13] = test: Cytoprotective activity against amyloid-beta oligomer-induced cytotoxicity in human SH-SY5Y cells at 16 uM after 48 hrs
[14] = Cellular uptake in human MC65 cells after 24 hrs by immunocytometry; type: ADME, cell-based; conditions: mc65, 24 h
Method in brief: as §1

SH-SY5Y [15] = test: Cytotoxicity against human SH-SY5Y cells after 48 hrs
SH-SY5Y [16] = test: Cytoprotective activity against amyloid-beta oligomer-induced cytotoxicity in human SH-SY5Y cells at 2 to 8 uM after 48 hrs
MC65 [17] = test: Antioxidant activity in human MC65 cells assessed as decrease in lipid peroxidation by DCFH-DA assay; type: functional, cell-based; conditions: in the assay text read “intracellular oxidative stress” for “lipid peroxidation”
Method in brief: as §2

Amyloid-beta precursor protein (Homo sapiens), sequence (P05067 whole entry): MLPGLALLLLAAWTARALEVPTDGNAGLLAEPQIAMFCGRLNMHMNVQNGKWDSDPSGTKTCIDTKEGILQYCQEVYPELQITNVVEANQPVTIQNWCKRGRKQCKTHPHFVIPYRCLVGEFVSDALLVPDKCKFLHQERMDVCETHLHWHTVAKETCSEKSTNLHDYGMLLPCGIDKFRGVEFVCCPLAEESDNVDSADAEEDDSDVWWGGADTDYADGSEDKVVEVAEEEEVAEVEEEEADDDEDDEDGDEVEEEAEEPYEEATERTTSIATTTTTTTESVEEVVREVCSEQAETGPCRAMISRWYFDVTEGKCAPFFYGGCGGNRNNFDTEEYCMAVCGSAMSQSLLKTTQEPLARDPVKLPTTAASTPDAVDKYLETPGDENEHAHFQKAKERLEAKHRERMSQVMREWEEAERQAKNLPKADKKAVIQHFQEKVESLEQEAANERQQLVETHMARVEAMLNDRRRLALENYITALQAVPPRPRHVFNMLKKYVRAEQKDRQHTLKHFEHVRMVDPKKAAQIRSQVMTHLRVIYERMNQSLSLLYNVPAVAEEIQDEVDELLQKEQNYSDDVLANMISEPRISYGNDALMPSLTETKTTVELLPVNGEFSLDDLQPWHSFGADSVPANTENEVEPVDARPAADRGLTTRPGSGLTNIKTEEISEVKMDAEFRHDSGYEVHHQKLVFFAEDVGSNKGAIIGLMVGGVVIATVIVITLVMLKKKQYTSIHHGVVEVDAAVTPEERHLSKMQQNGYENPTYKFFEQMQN

CCCCNC(=O)CCC(=O)NCCCCCCn1cc(C/C(C(=O)/C=C/c2ccc(O)c(OC)c2)=C(O)\C=C\c2ccc(O)c(OC)c2)nn1
inhibition [1]: inactive

COc1cc(/C=C/C(=O)/C=C(O)/C=C/c2ccc(OCc3cn(CCCCNC(=O)CO[C@H]4CC[C@@]5(C)C(=CC[C@H]6[C@@H]7CC[C@H]([C@H](C)CCCC(C)C)[C@@]7(C)CC[C@@H]65)C4)nn3)c(OC)c2)ccc1O
inhibition [1]: inactive

COc1cc(/C=C/C(=O)/C(Cc2cn(CCCCNC(=O)CCNC(=O)CO[C@H]3CC[C@@]4(C)C(=CC[C@H]5[C@@H]6CC[C@H]([C@H](C)CCCC(C)C)[C@@]6(C)CC[C@@H]54)C3)nn2)=C(O)/C=C/c2ccc(O)c(OC)c2)ccc1O
inhibition [1]: Active

CCCCNC(=O)CCC(=O)NCCCCCCn1cc(COc2ccc(/C=C/C(O)=C/C(=O)/C=C/c3ccc(O)c(OC)c3)cc2OC)nn1
inhibition [1]: inactive

COc1cc(/C=C/C(=O)/C(Cc2cn(CCCCCCNC(=O)CO[C@H]3CC[C@@]4(C)C(=CC[C@H]5[C@@H]6CC[C@H]([C@H](C)CCCC(C)C)[C@@]6(C)CC[C@@H]54)C3)nn2)=C(O)/C=C/c2ccc(O)c(OC)c2)ccc1O
inhibition [1]: inactive

COc1cc(/C=C/C(=O)/C=C(O)/C=C/c2ccc(OCc3cn(CCCCCCNC(=O)CCNC(=O)CCNC(=O)CO[C@H]4CC[C@@]5(C)C(=CC[C@H]6[C@@H]7CC[C@H]([C@H](C)CCCC(C)C)[C@@]7(C)CC[C@@H]65)C4)nn3)c(OC)c2)ccc1O
Activity [2]: Non-toxic

COc1cc(/C=C/C(=O)/C=C(O)/C=C/c2ccc(OCc3cn(CCCCNC(=O)CCNC(=O)CO[C@H]4CC[C@@]5(C)C(=CC[C@H]6[C@@H]7CC[C@H]([C@H](C)CCCC(C)C)[C@@]7(C)CC[C@@H]65)C4)nn3)c(OC)c2)ccc1O
inhibition [1]: Active

COc1cc(/C=C/C(=O)/C(Cc2cn(CCCCCCNC(=O)CCNC(=O)CCNC(=O)CO[C@H]3CC[C@@]4(C)C(=CC[C@H]5[C@@H]6CC[C@H]([C@H](C)CCCC(C)C)[C@@]6(C)CC[C@@H]54)C3)nn2)=C(O)/C=C/c2ccc(O)c(OC)c2)ccc1O
Activity (Spleen): Toxic | Activity (MC65 [3]): Dose-dependent effect | inhibition [1]: Active | Activity (MC65 [4]): Active | Activity (SH-SY5Y [5]): Active | Activity (MC65 [6]): Active | Papp B→A [7]: 4.7 ×10⁻⁶ cm/s | Papp A→B [8]: 7.1 ×10⁻⁶ cm/s | Activity [9]: Non-toxic | Activity (MC65 [10]): inactive | inhibition [11]: Active | inhibition [12]: Active

COc1cc(/C=C/C(=O)/C(Cc2cn(CCCCNC(=O)CO[C@H]3CC[C@@]4(C)C(=CC[C@H]5[C@@H]6CC[C@H]([C@H](C)CCCC(C)C)[C@@]6(C)CC[C@@H]54)C3)nn2)=C(O)/C=C/c2ccc(O)c(OC)c2)ccc1O
inhibition [1]: inactive

COc1cc(/C=C/C(=O)CC(=O)/C=C/c2ccc(O)c(OC)c2)ccc1O [CURCUMIN]
Activity (SH-SY5Y [13]): inactive | Activity (MC65 [3]): Active | inhibition [1]: inactive | Activity (MC65 [6]): Active | Drug uptake [14]: Active | Activity (SH-SY5Y [15]): Toxic | Activity (SH-SY5Y [16]): Active | Activity (MC65 [17]): Active | inhibition [11]: Active

COc1cc(/C=C/C(=O)/C(Cc2cn(CCCCCCNC(=O)CCNC(=O)CO[C@H]3CC[C@@]4(C)C(=CC[C@H]5[C@@H]6CC[C@H]([C@H](C)CCCC(C)C)[C@@]6(C)CC[C@@H]54)C3)nn2)=C(O)/C=C/c2ccc(O)c(OC)c2)ccc1O
inhibition [1]: Active | Activity [2]: Non-toxic

COc1cc(/C=C/C(=O)/C=C(O)/C=C/c2ccc(OCc3cn(CCCCCCNC(=O)CO[C@H]4CC[C@@]5(C)C(=CC[C@H]6[C@@H]7CC[C@H]([C@H](C)CCCC(C)C)[C@@]7(C)CC[C@@H]65)C4)nn3)c(OC)c2)ccc1O
inhibition [1]: inactive

COc1cc(/C=C/C(=O)/C(Cc2cn(CCCCNC(=O)CCNC(=O)CCNC(=O)CO[C@H]3CC[C@@]4(C)C(=CC[C@H]5[C@@H]6CC[C@H]([C@H](C)CCCC(C)C)[C@@]6(C)CC[C@@H]54)C3)nn2)=C(O)/C=C/c2ccc(O)c(OC)c2)ccc1O
inhibition [1]: Active

COc1cc(/C=C/C(=O)/C=C(O)/C=C/c2ccc(OCc3cn(CCCCCCNC(=O)CCNC(=O)CO[C@H]4CC[C@@]5(C)C(=CC[C@H]6[C@@H]7CC[C@H]([C@H](C)CCCC(C)C)[C@@]7(C)CC[C@@H]65)C4)nn3)c(OC)c2)ccc1O
inhibition [1]: Active

COc1cc(/C=C/C(=O)/C=C(O)/C=C/c2ccc(OCc3cn(CCCCNC(=O)CCNC(=O)CCNC(=O)CO[C@H]4CC[C@@]5(C)C(=CC[C@H]6[C@@H]7CC[C@H]([C@H](C)CCCC(C)C)[C@@]7(C)CC[C@@H]65)C4)nn3)c(OC)c2)ccc1O
inhibition [1]: Active
